Source: PubChem BioAssay
Shown are actives, neighbours in structure and some others; about 1.8% of the full set was active somewhere.
Jurkat NFkB inh – inhibitors of the PMA/ionomycin-induced NF-kB reporter in Jurkat cells; PMA/ionomycin-induced NF-kB luciferase reporter, luminescence; inhibition, % at 4 µM; actives 0.53% (n = 330,000); AID 435003; in the data active = inhibition above about 50%
Gli-Sufu block – blocks Gli-Sufu signaling in a luciferase reporter | Sufu-KO-LIGHT fibroblasts, Gli luciferase reporter luminescence | inhibition, % at 5 µM | AID 588413 | actives 0.74% (n = 340,000);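 active = inhibition above about 55%, limit read from the data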
NR2E3 ag-1 – activates human photoreceptor nuclear receptor NR2E3 | GST-NR2E3/biotin-RetCOR TR-FRET, 1536-well | actives 0.12% (n = 320,000) | Q9Y5X4 | inhibition of corepressor binding, % at 4.78 µM;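 active = percent inhibition above the cutoff of mean plus 3 SD of all tested compounds, set per screening campaign, cut at about 20% in these data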
Target sequence (Q9Y5X4 whole entry, looked up): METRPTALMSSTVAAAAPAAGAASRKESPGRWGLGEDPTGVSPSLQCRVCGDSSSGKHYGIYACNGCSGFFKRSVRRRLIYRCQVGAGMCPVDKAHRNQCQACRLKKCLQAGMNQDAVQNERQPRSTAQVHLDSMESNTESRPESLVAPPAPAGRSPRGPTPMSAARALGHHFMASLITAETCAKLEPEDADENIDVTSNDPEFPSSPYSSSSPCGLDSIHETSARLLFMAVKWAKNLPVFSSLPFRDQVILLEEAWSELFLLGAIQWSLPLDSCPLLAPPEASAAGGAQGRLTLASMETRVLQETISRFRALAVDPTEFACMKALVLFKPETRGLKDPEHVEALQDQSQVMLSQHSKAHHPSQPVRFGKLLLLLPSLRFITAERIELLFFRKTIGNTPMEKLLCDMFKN
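System: GST-NR2E3 and biotin-RetCOR proteins; probe or stimulus: 7 nM biotin-RetCOR; doses: compound at 4.8 µM, single dose; schedule: Compound–protein incubation for 5 h at 4 °C; detection: time-resolved FRET; read-out: percent inhibition; controls: biotin wells as high control, 0.6% DMSO wells as low control; format: 1536-well plates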
697 NFkB inh – inhibitors of the PMA/ionomycin-induced NF-kB reporter in 697 B cells. 697 B-cell NF-kB luciferase reporter, 16 h. inhibition, % at 4 µM. actives 0.33% (n = 330,000). AID 435022; in the data active = inhibition above about 35%
NR2E3 ag-2 – activates human NR2E3 receptor | CHO-S Gal4-NCOR/VP16-NR2E3 two-hybrid, luciferase | inhibition of corepressor binding, % at 3.98 µM | actives 0.35% (n = 360,000) | AID 602229;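 active = inhibition above the mean of all tested compounds plus 3 SD, cut at about 70% in these data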;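 also: higher means lower luciferase signal from less NR2E3 corepressor binding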
GalR3 antagonist – antagonists of human GalR3; HEK293 GalR3-CNG cAMP membrane potential fluorescence; galR3 body fused to GalR1 C-terminus; AID 651719; O60755; actives 0.44% (n = 360,000); inhibition, % at 3 µM;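 active = inhibition above the screen-wide average plus 3 SD, cut at about 13% in these data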;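 also: forskolin and galanin both at EC90 stimulate the cells; cAMP rise reported by CNG channel membrane potential dye signal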
Hits are given with their value; - = inactive; . = no result given.

SMILES	Jurkat NFkB inh	Gli-Sufu block	NR2E3 ag-1	697 NFkB inh	NR2E3 ag-2	GalR3 antagonist
COc1ccc(C(CC(=O)c2ccccc2)CC(=O)c2ccccc2)cc1	-	-	-	-	-	-
Cc1ccc(NC2=C/C(=N/S(=O)(=O)c3cccs3)c3ccccc3C2=O)cc1	-	60	-	-	-	-
COc1cccc(CNC(=O)[C@H]2CCCN2C(=O)C2CCCN2C(=O)c2ccc(OC)c(F)c2)c1 (some centres not stated)	.	.	.	.	.	-
COc1cc(/C=C2/SC(=S)NC2=O)ccc1OS(=O)(=O)c1ccc(C)cc1	-	-	-	-	77	.
CC(C)c1cc(=O)oc2c3c4c(cc12)CCCN4CCC3	-	-	-	-	-	-
O=S(=O)(c1ccccc1)N1CCN(c2cc(-c3ccccc3)nc3ncnn23)CC1	-	57	-	-	-	-
O=C(COC(=O)Cc1c(Cl)cccc1Cl)NCC1CCCO1 (configuration not stated)	-	-	-	-	-	14
COc1c(CC=C(C)C)c(O)cc2oc(=O)c3c4ccc(O)cc4oc3c12	-	-	-	-	-	.
CCOC(=O)c1cnc(Nc2nc3ccccc3o2)nc1CSc1ncccn1	-	-	-	-	.	.
CCOC(=O)N1CCN(Cc2cc(Cl)c3cccnc3c2O)CC1	-	73	-	-	.	-
CCOC(=O)c1csc(NC(=O)CSc2nnnn2-c2ccc(OC)cc2)n1	-	-	-	-	-	-
Cc1nc(N/N=C/c2ccccn2)sc1C	.	58	-	.	.	-
CS(=O)(=O)c1ccc(S(=O)(=O)NCC2CCN(C(=O)C(=O)c3cc4ccccc4o3)CC2)cc1	.	.	.	.	.	-
Oc1ccccc1N=Nc1ccccc1O	.	87	.	.	-	-
CCCc1sc(N/N=C/c2ccccn2)nc1-c1ccc(F)cc1	-	60	-	-	-	.
Cc1ccc(S(=O)(=O)Oc2ccccc2/C=N/O)cc1	-	-	-	-	-	-
CN(C)Cc1c(C(=O)N/N=C/c2cccc(OCc3c(F)cccc3Cl)c2)nnn1-c1nonc1N	-	67	-	-	-	-
Nc1[nH]c(C(=O)c2ccc(Br)cc2)c(-c2c(F)cccc2F)c1C(=O)NCCc1c[nH]c2ccccc12	.	.	.	.	.	-
CCCCCc1ccc(S(=O)(=O)NCCc2ccncc2)cc1	-	-	-	-	88	-
Nc1nc(-c2cc(-c3ccccc3)no2)cs1	-	-	-	-	-	-
COc1cccc(/C=N/NC(=O)c2c(C)nc3ccc(Br)cn23)c1O	-	88	-	-	-	.
Cc1ccc(OCCSCc2nc3ccccc3[nH]2)cc1	-	-	-	-	-	18
COc1ccc(Cn2c(C)c(CC(=O)Nc3ccc(Oc4cccnc4)c(C)c3)c3ccccc32)cc1	.	.	.	.	.	-
O=C(NCc1ccco1)C12CN(Cc3ccccc3)CC1C(c1ccc([N+](=O)[O-])cc1)=NO2 (configuration not stated)	-	-	-	-	-	-
CC[n+]1c(/C=C/c2ccc(N(C)C)cc2)ccc2ccccc21	.	88	-	.	-	-
SMILES	Jurkat NFkB inh	Gli-Sufu block	NR2E3 ag-1	697 NFkB inh	NR2E3 ag-2	GalR3 antagonist
N#Cc1ccc2nc(-c3ccc(CN4CCC5(CC4)CNc4ccccc45)cc3)c(-c3ccccc3)nc2c1	.	.	.	.	.	-
COc1ccc(NC(=O)Nc2cc(C)ccn2)cc1	.	-	.	.	-	-
CS(=O)(=O)c1nc(-c2ccccc2)cc(C(F)(F)F)n1	-	-	-	-	-	23
O=C1C(Nc2ccccc2)=C/C(=N/S(=O)(=O)c2cccs2)c2ccccc21	.	-	-	.	102	.
CCCC[C@@H]1CNCCN1CCc1cccc2ccccc12	-	-	-	-	-	-
Cc1cc(C[n+]2cc(Cl)ccc2N)c2ncccc2c1	-	-	-	-	-	-
O=C(c1ccncc1)N1CCCC(N2CCN(c3cccc(C(F)(F)F)c3)CC2)C1 (configuration not stated)	-	-	-	-	-	-
O=C(N/N=C(\c1ccccc1)c1ccccn1)c1cccc([N+](=O)[O-])c1	-	91	-	-	-	.
NC(=Nc1nc(-c2ccccn2)cc2ccccc12)c1ccccn1	.	87	.	.	-	-
